We go through 5 compounds from ChEMBL document CHEMBL1151744, “New analgesics synthetically derived from the paracetamol metabolite N-(4-hydroxyphenyl)-(5Z,8Z,11Z,14Z)-icosatetra-5,8,11,14-enamide” (J Med Chem, 2008).

Active and inactive are the calls of the source. No cut-off for these calls is given here.

Data set [1] has as its target T1, Prostaglandin G/H synthase 2 (Homo sapiens, UniProt P35354).
T1 sequence (P35354 whole entry): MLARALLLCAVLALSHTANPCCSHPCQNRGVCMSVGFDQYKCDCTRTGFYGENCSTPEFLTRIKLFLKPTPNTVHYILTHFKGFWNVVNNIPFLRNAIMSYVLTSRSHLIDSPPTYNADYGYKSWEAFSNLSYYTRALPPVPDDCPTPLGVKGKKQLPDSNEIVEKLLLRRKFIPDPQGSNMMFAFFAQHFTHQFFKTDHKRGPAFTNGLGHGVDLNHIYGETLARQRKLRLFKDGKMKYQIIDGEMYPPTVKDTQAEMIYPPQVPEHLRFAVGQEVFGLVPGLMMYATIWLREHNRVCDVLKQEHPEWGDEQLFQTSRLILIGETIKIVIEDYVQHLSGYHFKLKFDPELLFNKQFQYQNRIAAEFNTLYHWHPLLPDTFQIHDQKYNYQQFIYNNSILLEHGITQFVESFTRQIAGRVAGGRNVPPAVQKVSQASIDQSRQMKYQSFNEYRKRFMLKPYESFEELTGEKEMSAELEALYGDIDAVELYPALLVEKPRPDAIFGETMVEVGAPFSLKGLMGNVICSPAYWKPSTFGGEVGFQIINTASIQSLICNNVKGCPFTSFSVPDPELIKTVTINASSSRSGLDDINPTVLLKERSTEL
Kind of data set: Inhibition of cyclooxygenase 2 in human whole blood assessed as prostaglandin E2 level.

Data set [2] has as its system Mus musculus. The data set can be described thus: Toxicity in C57BL/6 mouse assessed as loss of locomotor behavior at 325 mg/kg. It counts as organism-based. Also noted: dose 325 mg/kg. The settings on record: in vivo.
Data set [3] concerns the target T2, Cannabinoid receptor 2 (Homo sapiens, UniProt P34972). Kind of data set: Displacement of [3H]CP-55940 from human recombinant CB2 receptor expressed in HEK293 cells at 10 uM. In kind it is cell-based. (Displacement assays read how much labelled ligand stays bound in the presence of the test substance.)
The target of data set [4] is T3, Cannabinoid receptor 1 (Homo sapiens, UniProt P21554). The data set can be described thus: Displacement of [3H]CP-55940 from human recombinant CB1 receptor expressed in HEK293 cells at 10 uM. In kind it is cell-based.
T3 sequence (P21554 whole entry): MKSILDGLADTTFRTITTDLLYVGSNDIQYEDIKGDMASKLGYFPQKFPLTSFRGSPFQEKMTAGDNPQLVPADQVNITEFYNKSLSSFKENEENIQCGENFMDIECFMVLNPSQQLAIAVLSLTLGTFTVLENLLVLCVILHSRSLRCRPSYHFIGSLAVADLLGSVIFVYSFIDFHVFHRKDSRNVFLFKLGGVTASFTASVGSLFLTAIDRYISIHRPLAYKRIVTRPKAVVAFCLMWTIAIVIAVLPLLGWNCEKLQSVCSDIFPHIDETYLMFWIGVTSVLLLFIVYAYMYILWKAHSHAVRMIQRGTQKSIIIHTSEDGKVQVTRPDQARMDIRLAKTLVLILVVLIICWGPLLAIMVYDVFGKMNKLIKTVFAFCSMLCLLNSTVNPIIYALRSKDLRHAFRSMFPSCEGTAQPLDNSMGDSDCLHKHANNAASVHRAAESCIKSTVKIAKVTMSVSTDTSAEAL
Data set [5] deals with Prostaglandin G/H synthase 1 (Homo sapiens, UniProt P23219). The data set can be described thus: Inhibition of cyclooxygenase 1 in human whole blood assessed as thromboxane B2 level. It counts as tissue-based. Put shortly: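 Fresh whole blood came from a healthy volunteer free of NSAIDs for 2 weeks. 1 mL aliquots received test agent in DMSO and were left to clot for 1 h at 37 °C. Serum TXB2 was measured by GC-MS/MS, in quadruplicate.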
Prostaglandin G/H synthase 1, sequence (P23219 whole entry): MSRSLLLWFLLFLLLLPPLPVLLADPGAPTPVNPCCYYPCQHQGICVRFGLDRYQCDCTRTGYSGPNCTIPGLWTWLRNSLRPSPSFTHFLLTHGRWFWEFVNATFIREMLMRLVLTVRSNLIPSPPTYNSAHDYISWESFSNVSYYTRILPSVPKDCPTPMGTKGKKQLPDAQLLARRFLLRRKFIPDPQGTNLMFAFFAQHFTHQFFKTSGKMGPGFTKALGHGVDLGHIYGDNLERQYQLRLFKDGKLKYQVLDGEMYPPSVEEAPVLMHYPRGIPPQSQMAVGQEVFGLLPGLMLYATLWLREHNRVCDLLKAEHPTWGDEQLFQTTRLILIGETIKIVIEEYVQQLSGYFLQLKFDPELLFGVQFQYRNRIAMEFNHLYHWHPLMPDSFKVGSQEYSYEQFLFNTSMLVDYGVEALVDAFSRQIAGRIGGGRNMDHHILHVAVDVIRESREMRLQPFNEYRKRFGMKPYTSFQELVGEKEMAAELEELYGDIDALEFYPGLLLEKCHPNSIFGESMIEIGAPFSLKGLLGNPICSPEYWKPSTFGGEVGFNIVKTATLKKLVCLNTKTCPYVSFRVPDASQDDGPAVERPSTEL

Data set [6] has as its target T4, Fatty-acid amide hydrolase 1 (Rattus norvegicus) (UniProt P97612).
T4 sequence (whole entry): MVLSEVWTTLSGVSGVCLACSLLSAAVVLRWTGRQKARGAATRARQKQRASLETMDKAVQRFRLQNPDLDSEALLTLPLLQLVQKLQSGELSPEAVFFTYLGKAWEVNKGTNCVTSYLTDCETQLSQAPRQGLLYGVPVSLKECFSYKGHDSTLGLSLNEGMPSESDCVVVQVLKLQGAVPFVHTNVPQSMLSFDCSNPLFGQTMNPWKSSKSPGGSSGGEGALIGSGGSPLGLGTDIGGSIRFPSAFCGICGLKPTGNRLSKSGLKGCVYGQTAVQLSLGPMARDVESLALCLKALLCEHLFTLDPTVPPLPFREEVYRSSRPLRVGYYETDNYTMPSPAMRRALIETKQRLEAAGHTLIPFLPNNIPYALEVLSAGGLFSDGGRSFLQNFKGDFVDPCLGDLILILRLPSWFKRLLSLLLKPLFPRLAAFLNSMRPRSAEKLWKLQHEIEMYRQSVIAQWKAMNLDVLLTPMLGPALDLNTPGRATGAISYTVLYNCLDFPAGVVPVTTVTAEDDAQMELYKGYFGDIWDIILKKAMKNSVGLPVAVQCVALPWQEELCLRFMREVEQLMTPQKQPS
The data set can be described thus: Inhibition of FAAH in rat brain membrane assessed as [14C]anandamide hydrolysis at 50 uM by scintillation counting. It counts as cell membranes. Put shortly:
(§1)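 Enzyme source was a rat brain membrane pellet resuspended in 50 mM Tris-HCl, pH 9.0, 70 µg protein per assay. It was incubated with compound (10 or 50 µM) and [14C]anandamide (10000 cpm) for 30 min at 37 °C. After CHCl3/MeOH (1:1) extraction, [14C]ethanolamine in the aqueous phase was counted by scintillation. Points were run in duplicate.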

Data set [7] deals with Mus musculus. Kind of data set: Antinociceptive activity against formalin-induced nociceptive behavior in C57BL/6 mouse assessed as mean licking time at 200 mg/kg, ip administered 15 mins prior to formalin challenge measured upto 10 mins relative to control. The settings on record: route intraperitoneal. In kind it is functional. Put shortly:
(§2)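 C57BL/6 mice (n = 6-8 per group) were habituated 15-20 min in an observation chamber with mirrors, then given the compound ip at 6 µL/g in PBS/DMSO. Formalin (5%, 20 µL) went into the dorsal left hind paw 15 min later. Licking of the injected paw was summed over 0-10 min (phase 1) and 15-45 min (phase 2) and expressed as % of the vehicle control. Groups were compared by t test.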

Data set [8] has as its system Mus musculus. Kind of data set: Antinociceptive activity against formalin-induced nociceptive behavior in C57BL/6 mouse assessed as mean licking time at 200 mg/kg, ip administered 15 mins prior to formalin challenge measured after 15 to 45 mins relative to control. The settings on record: route intraperitoneal. It counts as functional. An outline of the steps: as §2

Data set [9] addresses T4, Fatty-acid amide hydrolase 1 (Rattus norvegicus). The data set can be described thus: Inhibition of FAAH in rat brain membrane assessed as [14C]anandamide hydrolysis at 10 uM by scintillation counting. It counts as cell membranes. An outline of the steps: as §1
In data set [10] the target is T2, Cannabinoid receptor 2. The data set can be described thus: Displacement of [3H]CP-55940 from human recombinant CB2 receptor expressed in HEK293 cells. It counts as cell-based. Put shortly: (§3)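 Membranes were from HEK-293 cells overexpressing human CB1 or CB2, with [3H]CP-55,940 as radioligand (Kd 0.18 nM CB1, 0.31 nM CB2). Test compound (1 nM-10 µM) was incubated 90 min at 30 °C. Displaced radioligand was counted by scintillation. Ki came from IC50 via Cheng-Prusoff, with triplicate points; single-concentration screens were run in duplicate.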

In data set [11] the target is T3, Cannabinoid receptor 1. The data set can be described thus: Displacement of [3H]CP-55940 from human recombinant CB1 receptor expressed in HEK293 cells. It counts as cell-based. An outline of the steps:
as §3

In data set [12] the target is T5, Prostaglandin G/H synthase 2 (Homo sapiens) (UniProt P35354).
T5 sequence (whole entry): T1 sequence (P35354 whole entry)
The data set can be described thus: Inhibition of human recombinant cyclooxygenase 2 assessed as prostaglandin F2alpha level at 10 uM by enzyme immunoassay relative to control. An outline of the steps:
(§4)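 Isolated ovine COX-1 or human recombinant COX-2 was incubated with compound at 1 or 10 µM for 10 min at 37 °C. Buffer was 0.1 M Tris-HCl pH 8.0 with 5 mM EDTA and 2 mM phenol. PGH2 formed was reduced to PGF2α with stannous chloride for quantification. Ketoprofen (10 µM) served as reference; values are means of four experiments.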

Data set [13] concerns the target T6, Prostaglandin G/H synthase 1 (Ovis aries) (UniProt P05979).
T6 sequence (whole entry): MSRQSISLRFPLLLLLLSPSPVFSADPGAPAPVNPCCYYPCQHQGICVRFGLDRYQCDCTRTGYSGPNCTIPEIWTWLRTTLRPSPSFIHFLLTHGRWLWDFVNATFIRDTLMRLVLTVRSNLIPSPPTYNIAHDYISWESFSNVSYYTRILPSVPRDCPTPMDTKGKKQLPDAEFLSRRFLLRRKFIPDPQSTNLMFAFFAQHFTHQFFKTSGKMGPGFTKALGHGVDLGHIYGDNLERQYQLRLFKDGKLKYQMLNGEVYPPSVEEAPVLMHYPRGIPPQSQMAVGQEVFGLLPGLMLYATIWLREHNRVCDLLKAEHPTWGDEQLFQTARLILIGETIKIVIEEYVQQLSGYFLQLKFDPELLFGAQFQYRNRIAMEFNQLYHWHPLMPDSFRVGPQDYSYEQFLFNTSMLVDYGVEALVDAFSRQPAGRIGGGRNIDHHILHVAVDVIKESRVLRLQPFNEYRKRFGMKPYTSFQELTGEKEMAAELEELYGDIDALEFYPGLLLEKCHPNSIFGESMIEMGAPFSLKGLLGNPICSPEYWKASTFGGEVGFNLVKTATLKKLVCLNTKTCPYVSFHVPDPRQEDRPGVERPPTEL
The data set can be described thus: Inhibition of ovine cyclooxygenase 1 assessed as prostaglandin F2alpha level at 10 uM by enzyme immunoassay relative to control. An outline of the steps: as §4

T2 sequence (P34972 whole entry): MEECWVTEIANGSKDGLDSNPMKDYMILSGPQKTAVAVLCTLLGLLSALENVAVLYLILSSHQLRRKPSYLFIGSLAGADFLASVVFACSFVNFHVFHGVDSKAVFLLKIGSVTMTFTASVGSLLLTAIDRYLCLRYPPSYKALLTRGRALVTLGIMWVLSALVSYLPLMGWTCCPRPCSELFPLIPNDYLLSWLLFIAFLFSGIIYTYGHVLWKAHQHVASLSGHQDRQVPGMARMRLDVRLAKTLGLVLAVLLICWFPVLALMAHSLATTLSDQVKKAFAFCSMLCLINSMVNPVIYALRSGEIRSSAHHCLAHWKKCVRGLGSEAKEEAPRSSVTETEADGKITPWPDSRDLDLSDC

What is called IC50 is the concentration that gives 50% inhibition. As a reminder, the inhibition is the relative decrease from the control value, in per cent. On to `COc1cc(NC(C)=O)ccc1O`, for which the IC50 came to 138000 nM in [1] and 234000 nM in data set [5]. The Activity result with Mus musculus [2] was “Toxic”; at Cannabinoid receptor 2 [3], 22%; on Cannabinoid receptor 1 [4], 16%. Moreover, the inhibition in data set [6] was 8%.

On to `CC(=O)Nc1ccc(O)cc1` [ACETAMINOPHEN], for which the Activity in the data set with Mus musculus [7] stood at 100%; at Cannabinoid receptor 2 [3], 15%; at Cannabinoid receptor 1 [4] it was 13%; with Mus musculus [8], 47%. Further, the outcome in data set [5] was Active. The inhibition in [6] is 22%.

As usually defined, the Ki is the dissociation constant of the complex between target and ligand, obtained from inhibition or displacement. Turning to `CCCCC/C=C\C/C=C\C/C=C\C/C=C\CCCC(=O)NCc1ccc(O)cc1`, the inhibition in data set [9] came out at 56%; in [6], 88%. Besides, the Ki was determined as 100 nM at Cannabinoid receptor 2 [10] and 200 nM at Cannabinoid receptor 1 [11].

In the case of `CCCCC/C=C\C/C=C\C/C=C\C/C=C\CCCC(=O)Nc1ccc(O)c(OC)c1`, the inhibition in data set [9] is 23%; in data set [6] it was 62%. Also, the Ki at Cannabinoid receptor 2 [10] was found to be 1000 nM; on Cannabinoid receptor 1 [11], 1400 nM.

As to `CC(C(=O)O)c1cccc(C(=O)c2ccccc2)c1` (configuration not stated), the inhibition in data set [12] was 41%; in data set [13] it was 16%.
